ChEMBL document CHEMBL1141512, “Arylsulfonamide CB2 receptor agonists: SAR and optimization of CB2 selectivity” (Bioorg Med Chem Lett, 2008)
pEC50, pKi: −log10 of the molar value.

Experiments:
Cannabinoid receptor 2 [1] = target: T1, Cannabinoid receptor 2 (Homo sapiens, UniProt P34972); experiment: Agonist activity at human CB2 receptor expressed in CHO cells assessed as inhibition of forskolin-stimulated cAMP level relative to CP-55940; assay type: functional, cell-based; set-up: Activity: scale not given: the % may be the effect or the level left
Outline: (§1)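 CHO cells stably expressing human CB2 or CB1 were seeded at 5000 cells/well and grown overnight at 37 °C. Compounds were added in stimulation buffer (1 mM IBMX, 0.25% BSA, 10 µM forskolin) for 30 min at 37 °C. cAMP was measured in lysates with a cAMP kit; 100% = forskolin-stimulated cAMP versus level with 200 nM CP-55940. EC50 came from a four-parameter logistic fit; efficacy is relative to CP-55940. Each run was triplicate, at least three times.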

Homo sapiens = species on record: Homo sapiens; experiment: Selectivity for human CB2 receptor over human CB1 receptor by cAMP assay; outline: as §1
Cannabinoid receptor 2 [2] = target: T1, Cannabinoid receptor 2; experiment: Agonist activity at human CB2 receptor expressed in CHO cells assessed as inhibition of forskolin-stimulated cAMP level; assay type: functional, cell-based
Outline: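 CHO cells expressing human CB2, 5000 cells/well, incubated overnight at 37 °C. Compounds given in stimulation buffer with 1 mM IBMX, 0.25% BSA and 10 µM forskolin for 30 min at 37 °C. Cells lysed and cAMP read by enzyme-fragment kit. Forskolin-stimulated cAMP versus cAMP with 200 nM CP-55940 defines 100%. EC50 from four-parameter logistic fit. Triplicate, at least three runs.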

Cannabinoid receptor 1 = Cannabinoid receptor 1 (Homo sapiens, UniProt P21554); experiment: Displacement of [3H]CP-55940 from human CB1 receptor expressed in HEK cells; assay type: cell-based, HEK293
Outline: (§2)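 SPA binding with HEK membranes expressing human CB1 (2.5 µg/well) or CB2 (2 µg/well) on poly-L-lysine beads. Buffer: 50 mM Tris pH 7.5, 2.5 mM EDTA, 5 mM MgCl2, 0.8% fatty-acid-free BSA. Compounds at 1e-5 to 1e-10 M. [3H]-CP-55940 final 2.5 nM (CB1) or 4 nM (CB2). IC50 from four-parameter logistic fit, converted to Ki by Cheng-Prusoff.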

Cannabinoid receptor 2 [3] = target: T1, Cannabinoid receptor 2; experiment: Displacement of [3H]CP-55940 from human CB2 receptor expressed in HEK cells; assay type: cell-based, HEK293; outline: as §2

T1 sequence (P34972 whole entry): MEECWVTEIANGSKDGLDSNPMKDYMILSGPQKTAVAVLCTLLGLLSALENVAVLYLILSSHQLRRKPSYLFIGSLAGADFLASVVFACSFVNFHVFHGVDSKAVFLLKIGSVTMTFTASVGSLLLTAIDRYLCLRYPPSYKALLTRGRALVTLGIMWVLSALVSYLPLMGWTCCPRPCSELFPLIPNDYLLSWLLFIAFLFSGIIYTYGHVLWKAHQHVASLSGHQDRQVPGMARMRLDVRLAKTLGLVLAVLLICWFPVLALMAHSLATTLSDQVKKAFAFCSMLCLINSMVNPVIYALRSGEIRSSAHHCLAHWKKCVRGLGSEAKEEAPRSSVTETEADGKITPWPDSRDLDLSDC
Sequence of Cannabinoid receptor 1 (P21554 whole entry): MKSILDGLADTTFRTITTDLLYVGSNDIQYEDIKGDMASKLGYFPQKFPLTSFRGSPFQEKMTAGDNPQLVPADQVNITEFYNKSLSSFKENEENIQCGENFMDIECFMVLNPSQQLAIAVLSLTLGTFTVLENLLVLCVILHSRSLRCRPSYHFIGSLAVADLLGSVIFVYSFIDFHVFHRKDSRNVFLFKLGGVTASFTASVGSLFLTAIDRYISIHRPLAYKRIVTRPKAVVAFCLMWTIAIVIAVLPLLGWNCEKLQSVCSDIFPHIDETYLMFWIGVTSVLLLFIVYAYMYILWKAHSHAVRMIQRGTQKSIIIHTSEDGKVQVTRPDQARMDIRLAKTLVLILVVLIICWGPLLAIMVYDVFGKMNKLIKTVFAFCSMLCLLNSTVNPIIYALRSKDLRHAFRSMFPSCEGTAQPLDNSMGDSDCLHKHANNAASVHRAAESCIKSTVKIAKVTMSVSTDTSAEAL

SMILES | Activity (Cannabinoid receptor 2 [1]) [%] | Selectivity ratio (Homo sapiens) | pEC50 (Cannabinoid receptor 2 [2]) | pKi (Cannabinoid receptor 1) | pKi (Cannabinoid receptor 2 [3]) | Emax (Cannabinoid receptor 2 [1]) [%]
Cc1ccc(C(=O)N2CCC3CCCCC3C2)cc1S(=O)(=O)NCC(C)C (stereo not drawn) | 96 | 939 | 7.85 |  |  | 
Cc1ccc(C(=O)N2CCCC3CCCCC32)cc1S(=O)(=O)N1CCCCC1 (stereo not drawn) | 82 | 94 | 8.22 |  |  | 
Cc1ccc(C(=O)N2CCC3CCCCC3C2)cc1S(=O)(=O)N1CCC(O)CC1 (stereo not drawn) | 86 | 37 | 6.67 |  |  | 
Cc1ccc(C(=O)N2CC[C@@H]3CCCC[C@H]3C2)cc1S(=O)(=O)N1CCCCC1 (relative stereo) | 93 | 6890 | 9.00 |  |  | 
Cc1ccc(C(=O)N2CCC3CCCCC3C2)cc1S(=O)(=O)N1CCCCC1 (stereo not drawn) | 95 | 4330 | 8.82 |  |  | 
O=C(NCC1CCOCC1)c1cnc(Nc2ccc(Cl)cc2Cl)nc1C(F)(F)F | 95 | > 470 |  |  |  | 
Cc1ccc(C(=O)N2CCC3CCCCC3C2)cc1S(=O)(=O)N1CCCC1 (stereo not drawn) | 94 | 2240 | 8.40 |  |  | 
Cc1ccc(C(=O)NC2CCCCC2)cc1S(=O)(=O)N1CCCCC1 | 86 | 24 | 7.85 |  |  | 
Cc1ccc(C(=O)Nc2nccc3ccccc23)cc1S(=O)(=O)N1CCCCC1 | 98 | 25 | 9.00 |  |  | 
Cc1ccc(C(=O)N2CCC3CCCCC3C2)cc1S(=O)(=O)NC(C)C (stereo not drawn) | 101 | 0.1 | 5.64 |  |  | 
Cc1ccc(C(=O)N2CCC3CCCCC3C2)cc1S(=O)(=O)N1CCC1 (stereo not drawn) | 94 | > 1500 | 7.89 |  |  | 
Cc1ccc(C(=O)N2CCC3CCCCC3C2)cc1S(=O)(=O)N1CCCCCC1 (stereo not drawn) | 100 | 3280 | 8.70 |  |  | 
Cc1ccc(C(=O)N2CCC3CCCCC3C2)cc1S(=O)(=O)N1CCOCC1 (stereo not drawn) | 104 | 2640 | 8.30 |  |  | 
Cc1ccc(C(=O)N2CCC3CCCCC3C2)cc1S(=O)(=O)N1CCN(C(C)C)CC1 (stereo not drawn) | 45 |  | 6.23 |  |  | 
Cc1ccc(C(=O)N[C@H](C)C2CCCCC2)cc1S(=O)(=O)N1CCCCC1 | 85 | 45 | 7.74 |  |  | 
Cc1ccc(C(=O)N2CCC3CCCCC3C2)cc1S(=O)(=O)N1CCSCC1 (stereo not drawn) | 90 | 3250 | 9.00 |  |  | 
O=C(NC1CCCCC1)c1ccc(Cl)c(S(=O)(=O)N2CCCC2)c1 | 74 | 85 | 8.52 |  |  | 
Cc1ccc(C(=O)Nc2cccc(Cl)c2)cc1S(=O)(=O)N1CCCCC1 | 80 | 31 | 7.57 |  |  | 
Cc1ccc(C(=O)Nc2cccc3cccnc23)cc1S(=O)(=O)N1CCCCC1 | 100 | 7 | 8.40 |  |  | 
Cc1ccc(C(=O)Nc2ccccc2C(F)(F)F)cc1S(=O)(=O)N1CCCCC1 | 92 | 96 | 8.70 |  |  | 
COc1ccc2c(c1)c(CCN1CCOCC1)c(C)n2C(=O)c1cccc(Cl)c1Cl | 44 |  | 9.19 |  |  | 
CC(C)c1ccc(C(=O)NC2CCCCC2)cc1S(=O)(=O)N1CCCC1 | 86 | 60 | 8.40 |  |  | 

SMILES | Activity (Cannabinoid receptor 2 [1]) [%] | Selectivity ratio (Homo sapiens) | pEC50 (Cannabinoid receptor 2 [2]) | pKi (Cannabinoid receptor 1) | pKi (Cannabinoid receptor 2 [3]) | Emax (Cannabinoid receptor 2 [1]) [%]
Cc1ccc(C(=O)Nc2ccccc2)cc1S(=O)(=O)N1CCCCC1 | 74 | 6 | 6.86 |  |  | 
O=C(c1cccc(S(=O)(=O)N2CCCC2)c1)N1CC[C@@H]2CCCC[C@H]2C1 (relative stereo) |  |  | < 4.70 |  |  | 
Cc1ccc(C(=O)N(C)c2ccccc2Cl)cc1S(=O)(=O)N1CCCCC1 |  |  | < 4.70 |  |  | 
CC(C)c1ccc(C(=O)N2CCC3CCCCC3C2)cc1S(=O)(=O)N1CCCC1 (stereo not drawn) | 101 | 2860 | 9.40 |  |  | 
COc1ccccc1NC(=O)c1ccc(C)c(S(=O)(=O)N2CCCCC2)c1 | 91 | 9 | 7.68 |  |  | 
Cc1ccc(C(=O)Nc2ccc(Cl)cc2)cc1S(=O)(=O)N1CCCCC1 | 117 |  | 4.85 |  |  | 
Cc1ccc(C(=O)Oc2cccc3cccnc23)cc1S(=O)(=O)N1CCCCC1 | 99 | 1 | > 9.00 | 8.52 | 8.40 | 
Cc1ccc(C(=O)N2CCC3CCCCC3C2)cc1S(=O)(=O)N1CCS(=O)(=O)CC1 (stereo not drawn) | 99 | 7740 | 8.70 |  |  | 
Cc1ccc(C(=O)Nc2ccc3ccccc3n2)cc1S(=O)(=O)N1CCCCC1 | 45 |  | 6.71 |  |  | 
Cc1ccc(C(=O)Nc2ccccc2S(C)(=O)=O)cc1S(=O)(=O)N1CCCCC1 | 96 | 66 | 8.22 |  |  | 
Cc1ccc(C(=O)Nc2ccccc2Cl)cc1S(=O)(=O)N1CCCCC1 | 89 | 13 | 8.30 |  |  | 
Cc1ccc(C(=O)NC2(C)CCCCC2)cc1S(=O)(=O)N1CCCCC1 | 58 |  | 7.74 |  |  | 
Cc1ccc(C(=O)N2CCC3CCCCC3C2)cc1S(=O)(=O)Nc1ccccc1 (stereo not drawn) |  |  | < 4.70 |  |  | 
Cc1ccc(C(=O)N2CCCCC2)cc1S(=O)(=O)N1CCCCC1 |  | > 240 | 7.09 |  |  | 85
Cc1ccc(C(=O)NC2CCCCC2)cc1S(=O)(=O)N1CCCC1 | 81 | 181 | 7.68 |  |  | 
Cc1ccc(C(=O)N(C)C2CCCCC2)cc1S(=O)(=O)N1CCCCC1 | 86 | 38 | 6.92 |  |  | 
Cc1ccccc1NC(=O)c1ccc(C)c(S(=O)(=O)N2CCCCC2)c1 | 76 | 1.5 | 6.81 |  |  | 
Cc1ccc(C(=O)N[C@@H](C)C2CCCCC2)cc1S(=O)(=O)N1CCCCC1 | 73 | 2 | 8.30 |  |  | 
O=C(c1ccc(Cl)c(S(=O)(=O)N2CCCC2)c1)N1CCC2CCCCC2C1 (stereo not drawn) | 93 | 520 | 8.40 |  |  | 
O=C(c1ccc(C2CCCCC2)c(S(=O)(=O)N2CCCC2)c1)N1CCC2CCCCC2C1 (stereo not drawn) |  |  | < 4.70 |  |  | 
O=C(c1ccc(Cl)c(S(=O)(=O)N2CCCC2)c1)N1CC[C@@H]2CCCC[C@H]2C1 (relative stereo) | 89 | 3770 | 8.52 |  |  | 
O=C(NC1CCCCC1)c1cccc(S(=O)(=O)N2CCCC2)c1 |  |  | < 4.70 |  |  | 
